Assay outcomes (PubChem)
Only a selection was taken, and hits are over-represented in it overall.
KDM4C inh – KDM4C (human) demethylase inhibition; Q9H3R0; GST-KDM4C 2-372, H3K9me3 peptide, LANCE TR-FRET; inhibition, % at 12.5 µM; 96,000 compounds, 0.15% hits; AID 720574;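 active = mean replicate inhibition above about 25%, with at least 55% of replicates also reaching it, limit read from the data, passing the limit was not always enough; inconclusive = only one of those two conditions met; inactive = neither condition met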
Target sequence (Q9H3R0 2-372 limits assumed): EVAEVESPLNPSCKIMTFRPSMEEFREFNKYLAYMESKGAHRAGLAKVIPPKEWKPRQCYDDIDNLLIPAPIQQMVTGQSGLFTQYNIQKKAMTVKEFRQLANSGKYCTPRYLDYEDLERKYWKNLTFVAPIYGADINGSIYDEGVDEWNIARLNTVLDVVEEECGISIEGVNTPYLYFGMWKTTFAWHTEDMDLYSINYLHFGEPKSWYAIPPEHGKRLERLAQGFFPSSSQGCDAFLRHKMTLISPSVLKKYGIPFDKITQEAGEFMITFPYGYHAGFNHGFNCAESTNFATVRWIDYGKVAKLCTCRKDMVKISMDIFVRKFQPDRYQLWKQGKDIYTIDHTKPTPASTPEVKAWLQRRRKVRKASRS
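Test system: N-terminal GST-fused human GASC-1 (KDM4C) fragment, residues 2-372; quantity: GASC-1 enzyme at 10 nM final in reaction; dosing: single dose; schedule: 30 min demethylation and 1 h detection at room temperature; signal: LANCE TR-FRET, excitation 340 nm, emissions 618 and 671 nm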
IDH1 mut inh – inhibitors of human IDH1 R132H. O75874. IDH1 R132H reductase, diaphorase/resazurin fluorescence, 60 min. inhibition, % at 10 µM. 70,000 compounds, 0.18% hits. AID 624101; in the data active = inhibition above about 34%; inconclusive = no clear call, values can overlap the other calls; inactive = below about 11%
T cruzi growth-1 – blocks T. cruzi growth in NIH3T3 culture. T. cruzi beta-gal in NIH3T3, GalScreen luminescence, 90 h. inhibition, % at 8.34 µM. 77,000 compounds, 5.9% hits;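 active = mean inhibition above about 93%, with at least 55% of replicates each passing it, limit read from the data, passing the limit was not always enough; inconclusive = only one of those two conditions holds; inactive = neither condition holds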
T cruzi growth-2 – inhibitors of T. cruzi proliferation; 5,600 compounds, 72% hits; T. cruzi beta-gal in NIH3T3, GalScreen luminescence, 90 h; inhibition, % at 8.35 µM; shares compounds with T cruzi growth-1;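 active = mean replicate inhibition above about 95% and at least 55% of replicates individually reaching it, limit read from the data; inconclusive = only one of the two criteria is met; inactive = neither criterion is met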
T cruzi growth-3 – Trypanosoma cruzi proliferation inhibition. 5,600 compounds, 21% hits. AID 651740. inhibition, % at 2.09 µM. T. cruzi beta-gal in NIH3T3, GalScreen luminescence, 90 h. shares compounds with T cruzi growth-1;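 active = mean inhibition above about 95%, with at least 55% of replicates also reaching it, limit read from the data; inconclusive = meets just one of the two conditions; inactive = meets neither condition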
NIH3T3 tox – NIH/3T3 (mouse) viability loss. shares compounds with T cruzi growth-1. NIH/3T3 viability, CellTiter-Glo ATP luminescence, 90 h. cytotoxicity (signal decrease), % at 8.35 µM. 5,600 compounds, 14% hits. AID 651742;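 active = mean signal decrease across replicates above about 35% based on untreated-well scatter, with enough replicates individually passing, limit read from the data; inconclusive = no rule stated though some were filed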
NIH3T3 tox 2 – cytotoxicity in mouse NIH/3T3 fibroblasts. shares compounds with T cruzi growth-1. NIH/3T3 viability, CellTiter-Glo ATP luminescence, 90 h. 5,600 compounds, 56% hits. inhibition, % at 24.9 µM;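 active = mean loss of cell viability signal at or above a set limit, and enough replicates individually reaching it; inconclusive = meets only the mean limit or only the replicate share; inactive = meets neither condition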
Numbers stand for hits; - = inactive; ? = inconclusive; . = not tested or not shown.

SMILES | KDM4C inh | IDH1 mut inh | T cruzi growth-1 | others
CCCNC(=O)N(C)C[C@H]1Oc2ncc(/C=C/c3ccccc3)cc2C(=O)N([C@H](C)CO)C[C@@H]1C | - | - | -
C[C@H](CO)N1C[C@H](C)[C@H](CN(C)CC2CC2)Oc2cc(C#Cc3ccccn3)ccc2S1(=O)=O | - | - | -
C[C@@H]1CN([C@H](C)CO)C(=O)c2cc(NC(=O)Nc3cccc4ccccc34)ccc2O[C@@H](C)CCCCO[C@H]1CN(C)S(=O)(=O)c1ccc(Cl)cc1 | - | - | -
C[C@@H]1CN([C@@H](C)CO)C(=O)c2cccc(NC(=O)Nc3ccc4c(c3)OCO4)c2O[C@@H]1CN(C)Cc1ccc(-c2ccccc2)cc1 | - | - | -
O=C(C[C@@H]1C[C@H]2c3cc(NS(=O)(=O)c4ccc(F)cc4)ccc3O[C@H]2[C@@H](CO)O1)NCc1ccc(Oc2ccccc2)cc1 | . | - | 115 | T cruzi growth-2=?;T cruzi growth-3=-;NIH3T3 tox=37;NIH3T3 tox 2=67
C[C@@H]1CN([C@H](C)CO)C(=O)c2cc(NC(=O)Nc3cccc4ccccc34)ccc2O[C@H]1CN(C)Cc1ccccc1 | - | - | -
CCc1csc(N2[C@@H](C#N)[C@H](c3ccc(-c4cccc(F)c4)cc3)[C@@H]2CO)n1 | - | . | 105 | T cruzi growth-2=103;T cruzi growth-3=-;NIH3T3 tox=-;NIH3T3 tox 2=-
COc1ccc(NC(=O)COc2nc(N(C)C)nc(N(C)C)n2)cc1 | . | - | .
CC(C)NC(=O)N(C)C[C@H]1OCCCC[C@@H](C)Oc2ccc(NS(=O)(=O)c3ccccc3)cc2C(=O)N([C@@H](C)CO)C[C@H]1C | - | - | -
C[C@@H]1CCCCO[C@H](CN(C)C(=O)C2CCCCC2)[C@H](C)CN([C@@H](C)CO)C(=O)c2cc(N(C)C)ccc2O1 | - | - | 110 | T cruzi growth-2=-;T cruzi growth-3=-;NIH3T3 tox=-;NIH3T3 tox 2=-
Cc1ccc(S(=O)(=O)N(C)C[C@@H]2OCc3cn(nn3)CCCC(=O)N([C@H](C)CO)C[C@@H]2C)cc1 | - | . | -
COc1cccc(CN2CC3(CN(S(C)(=O)=O)C3)c3c(n(C)c4cc(OC)ccc34)[C@@H]2CO)c1 | - | . | .
O=C(c1ccccn1)N1CC(=O)N2[C@H](CO)[C@H](c3ccc(C#CC4CCCC4)cc3)[C@H]2C1 | - | . | .
OC[C@@H]1[C@@H](c2ccc(C#Cc3ccccc3F)cc2)[C@@H]2CN(CC3CCOCC3)CCCCN12 | - | . | -
CCNc1nc(SCC(=O)Nc2ccc(Cl)c(Cl)c2)nc(N(C)C)n1 | . | - | .
COc1ccc(NC(=O)Nc2ccc3c(c2)C(=O)N([C@@H](C)CO)C[C@H](C)[C@@H](CN(C)Cc2ccccc2)OCCCC[C@@H](C)O3)cc1 | - | - | -
C[C@H]1CCCCO[C@H](CN(C)S(=O)(=O)c2ccc(Cl)cc2)[C@@H](C)CN([C@@H](C)CO)C(=O)c2cc(NC(=O)C3CCCCC3)ccc2O1 | - | . | 110 | T cruzi growth-2=110;T cruzi growth-3=101;NIH3T3 tox=-;NIH3T3 tox 2=-
C[C@H]1CN([C@@H](C)CO)C(=O)Cc2cc(NC(=O)CCCCCC(=O)Nc3ccccc3N)ccc2O[C@H]1CN(C)Cc1ccc2c(c1)OCO2 | - | - | ? | T cruzi growth-2=-;T cruzi growth-3=-;NIH3T3 tox=-;NIH3T3 tox 2=-
Cc1ccc(S(=O)(=O)N(C)C[C@@H]2Oc3ncc(C#CCC(C)C)cc3C(=O)N([C@H](C)CO)C[C@@H]2C)cc1 | - | - | 105.4 | T cruzi growth-2=105.3;T cruzi growth-3=-;NIH3T3 tox=-;NIH3T3 tox 2=64.2
COc1ccc(S(=O)(=O)N(C)C[C@@H]2Oc3cc(-c4cccc(F)c4)ccc3S(=O)(=O)N([C@@H](C)CO)C[C@@H]2C)cc1 | - | - | .
Cc1ccccc1S(=O)(=O)N1C[C@@H]2[C@H](c3ccccc31)[C@H](CO)N2C(=O)CC1CC1 | - | . | -
C[C@H](CO)N1C[C@H](C)[C@@H](CN(C)Cc2ccc(C(=O)Nc3ccccc3N)cc2)Oc2ccc(N(C)C)cc2CC1=O | - | - | 121.8 | T cruzi growth-2=102.1;T cruzi growth-3=-;NIH3T3 tox=37.5;NIH3T3 tox 2=75.5
C[C@@H]1CN([C@H](C)CO)S(=O)(=O)c2ccc(-c3ccc(F)cc3)cc2O[C@@H]1CN(C)C(=O)C1CCCCC1 | - | . | 107.7 | T cruzi growth-2=103.5;T cruzi growth-3=-;NIH3T3 tox=-;NIH3T3 tox 2=101.6
O=C(NCc1ccc2c(c1)OCO2)[C@@H]1[C@@H](CO)[C@@H]2Cn3c(cccc3=O)[C@H]1N2Cc1cccnc1 | - | . | -
CCC(=O)N(C)C[C@H]1Oc2cc(C#CC3CCCCC3)ccc2S(=O)(=O)N([C@H](C)CO)C[C@H]1C | - | - | -
SMILES | KDM4C inh | IDH1 mut inh | T cruzi growth-1 | others
CC(=O)N(C)C[C@@H]1Oc2cc(C#CCC3CCCC3)ccc2S(=O)(=O)N([C@@H](C)CO)C[C@@H]1C | - | - | -
CN1c2ccc(-c3ccc(F)cc3)cc2[C@H]2[C@H](CCN2C(=O)c2ccncc2)[C@@H]1CO | - | . | ? | T cruzi growth-2=110;T cruzi growth-3=-;NIH3T3 tox=-;NIH3T3 tox 2=?
C[C@H]1CN([C@@H](C)CO)C(=O)Cc2cc(NC(=O)Nc3cccc4ccccc34)ccc2O[C@H]1CN(C)Cc1ccc(Cl)c(Cl)c1 | - | - | -
COc1ccc(S(=O)(=O)N(C)C[C@@H]2Oc3cc(-c4ccccc4OC)ccc3S(=O)(=O)N([C@H](C)CO)C[C@H]2C)cc1 | - | - | 127 | T cruzi growth-2=102;T cruzi growth-3=-;NIH3T3 tox=-;NIH3T3 tox 2=58
Cc1ccnc(NS(=O)(=O)c2cc([N+](=O)[O-])ccc2C)c1 | . | - | .
C[C@@H]1CN([C@@H](C)CO)C(=O)c2cc(NC(=O)Cc3ccccc3)ccc2O[C@@H]1CN(C)Cc1ccc(C(=O)Nc2ccccc2N)cc1 | - | . | -
O=C(COc1cc(O)c2c(=O)cc(-c3ccccc3)oc2c1)c1cccc([N+](=O)[O-])c1 | . | - | .
C[C@H]1CN([C@@H](C)CO)S(=O)(=O)c2ccc(-c3cncnc3)cc2O[C@H]1CN(C)C(=O)C1CCCCC1 | - | . | .
CC(C)NC(=O)N(C)C[C@H]1Oc2c(NS(=O)(=O)c3ccc(F)cc3)cccc2C(=O)N([C@@H](C)CO)C[C@H]1C | - | - | .
COc1ccccc1C#Cc1ccc([C@H]2[C@@H](CO)N3CCCCN(C(=O)C4CCCC4)C[C@H]23)cc1 | . | . | -
O=C(C[C@@H]1C[C@@H]2c3cc(NS(=O)(=O)c4ccc(F)cc4)ccc3O[C@@H]2[C@@H](CO)O1)N1CCc2ccccc2C1 | - | - | 115 | T cruzi growth-2=100;T cruzi growth-3=-;NIH3T3 tox=-;NIH3T3 tox 2=-
C[C@@H]1CCCCO[C@@H](CN(C)Cc2ccc(Cl)c(Cl)c2)[C@H](C)CN([C@@H](C)CO)C(=O)c2cc(N(C)C)ccc2O1 | - | - | .
C[C@@H]1CCCCO[C@H](CN(C)Cc2ccc3c(c2)OCO3)[C@@H](C)CN([C@@H](C)CO)C(=O)c2cc(NS(=O)(=O)c3ccc(F)cc3)ccc2O1 | - | - | -
CC(C)CC#Cc1ccc([C@@H]2[C@@H](CO)N3CCCCN(S(=O)(=O)c4ccc(F)cc4)C[C@H]23)cc1 | - | . | -
C[C@@H]1CCCCO[C@@H](CN(C)C(=O)NC2CCCCC2)[C@@H](C)CN([C@H](C)CO)C(=O)c2cc(NC(=O)Nc3ccc(C(F)(F)F)cc3)ccc2O1 | - | - | -
CO[C@H]1CN(C)C(=O)c2cc(NS(=O)(=O)c3ccccc3)ccc2OC[C@@H](C)N(Cc2cccnc2)C[C@H]1C | - | - | 96.8 | T cruzi growth-2=100.9;T cruzi growth-3=-;NIH3T3 tox=-;NIH3T3 tox 2=35.2
COc1ccc(NC(=O)N(C)C[C@H]2OCCCC[C@H](C)Oc3ccc(N(C)C)cc3C(=O)N([C@H](C)CO)C[C@@H]2C)cc1 | - | . | 99.7 | T cruzi growth-2=-;T cruzi growth-3=-;NIH3T3 tox=-;NIH3T3 tox 2=-
O=C(NCc1ccc(F)cc1)[C@@H]1[C@@H](CO)[C@@H]2Cn3c(cccc3=O)[C@H]1N2Cc1cccnc1 | - | . | 100 | T cruzi growth-2=-;T cruzi growth-3=-;NIH3T3 tox=-;NIH3T3 tox 2=-
C[C@@H]1CN([C@H](C)CO)C(=O)c2cc(NC(=O)Nc3ccc(F)cc3)ccc2O[C@@H](C)CCCCO[C@H]1CN(C)S(=O)(=O)c1ccccc1 | - | . | ?
